From PubChem
L major viab: reduces viability of Leishmania major promastigotes. resazurin fluorescence viability. inhibition, % at 10 µM. 9% of 200,000 active. AID 1063; in the data active = inhibition above about 50%;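 also: promastigotes grown with compound for 44 hours at 28 °C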
RAM network inh: yeast RAM network inhibition; S. cerevisiae dse1pr::URA3 reporter, 5-FOA growth OD615, 2 d; analog-sensitive cbk1-as2 kinase mutant strain; AID 868; inhibition, % at 50 µM; 1.8% of 190,000 active;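 active = inhibition above a set limit, 3 SD over mean compound inhibition, cut at about 8.4% in these data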;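 also: inhibition rescues growth on 5-FOA so higher OD means more RAM inhibition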
WT yeast gro inh: growth inhibition of WT yeast, mitochondrial fusion screen; mitochondrial fusion phenotypic screen, WT strain; inhibition, % at 10 µM; 2.1% of 190,000 active; in the data active = inhibition above about 58%; tested in S. cerevisiae
ABCB1 inh: human ABCB1 inhibition, ABCG2 as counter-screen | 0.067% of 190,000 active | inhibition, % at 6.6 µM | P08183 | AID 1326 | CCRF-Adr cells, JC-1 efflux, flow cytometry; in the data active = inhibition above about 40%;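 also: higher value means more JC-1 retained so stronger ABCB1 efflux block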
ABCG2 inh: inhibitors of human ABCG2 transporter, ABCB1 counter-screen; Q9UNQ0; 0.1% of 190,000 active; AID 1325; inhibition, % at 6.6 µM; IgMXP3 cells, JC-1 efflux, flow cytometry;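 active = inhibition above 80%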
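Read-out basis: Efflux inhibition in percent versus controls | Test system: ABCG2 IgMXP3 and barcoded ABCB1 CCRF-Adr cell mix | Quantity: 3 million cells/mL in well | Schedule: 10 min at 25 °C | Control set: Nicardipine as high control, DMSO as low control | Reagent: JC-1 as fluorescent efflux pump substrate | Signal: Flow cytometry of retained JC-1 fluorescence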
Large screens that a line does not name were inactive. Sampled rows, rich in hits. Any-hit rate of the full collection: about 12%.

CC1CCN(CCCNC(=O)c2ccc3c(=O)n(CCc4ccccc4)c(=O)[nH]c3c2)CC1	L major viab 97.3
CC(=O)Nc1cccc(OCC(=O)Nc2ccccc2)c1	none
COC(=O)c1ccc(-n2c(C)cc(C(=O)COC(=O)CC3Sc4ccccc4NC3=O)c2C)cc1 (configuration not stated)	L major viab 65, RAM network inh 8.8
Cc1ccc(SCC(=O)Nc2ccc(S(N)(=O)=O)cc2)cc1	none
Cc1ccc(OCCOCCOc2cccc3cccnc23)c(Br)c1	none (no result: ABCB1 inh)
COC(=O)C1=C(C)N=c2s/c(=C3\C(=O)Nc4ccccc43)c(=O)n2C1c1ccccc1 (configuration not stated)	none
COc1ccc(-c2cn3c(C)c(C(=O)NCCN4CCOCC4)sc3n2)cc1	none
C#CCn1cnc2c(cnn2-c2ccc(C)c(C)c2)c1=O	WT yeast gro inh 60
Cc1cc(C)cc(OCCCOc2cccc3cccnc23)c1	L major viab 82, WT yeast gro inh 66
O=C(CC(O)(c1ccccc1)C(F)(F)C(F)F)c1cccs1 (configuration not stated)	none
Cc1sc2ncnc(NC3CCN(Cc4ccccc4)CC3)c2c1C	none
Nc1[nH]n2c(=O)c3c(nc2c1N=Nc1ccc(Cl)cc1)CCCC3	L major viab 79
CCC(C)N(C)C1CCN(C(=S)Nc2cccc(SC)c2)CC1 (configuration not stated)	L major viab 76
COc1c(Cl)cc(C(=O)Nc2ccccc2-c2ccccc2)cc1Cl	RAM network inh 8.7
OC(CNCCc1ccc(C(F)(F)F)cc1)COc1ccc2ccccc2c1 (configuration not stated)	L major viab 99
Cc1cc(C(=O)OC(C(=O)Nc2ccc(C)c(Cl)c2)c2ccccc2)c(C)o1 (configuration not stated)	none
Cc1ccc(-c2nn(CCC(=O)NCC3CCCO3)c(=O)c3ccccc23)cc1 (configuration not stated)	none
COc1cc(NC(=O)COC(=O)/C=C/c2ccccc2Cl)cc(OC)c1	RAM network inh 10
COc1ccc(CCn2c(N3CCN(C)CC3)nc3c2c(=O)[nH]c(=O)n3C)cc1	none
COC(=O)c1cc(OC)c(OC)cc1NC(=S)N1CCCC1	L major viab 88
CCC(c1nnnn1CCc1ccccc1)N(Cc1ccco1)Cc1cc2cccc(C)c2[nH]c1=O (configuration not stated)	L major viab 98.5
CC1CCCCC1NC(=O)CSc1nnc(-c2ccccc2)n1N (configuration not stated)	none
CCN1C(=O)S/C(=C/c2ccc(Sc3nc4ccccc4[nH]3)o2)C1=O	none
CN(Cc1ccccc1)c1ccc(S(=O)(=O)N2CCC(C(=O)O)CC2)cc1[N+](=O)[O-]	none
COc1ccc(N2CCN(c3oc(Cc4ccccc4)nc3C#N)CC2)cc1	RAM network inh 11
Cc1ccc(-n2c(C)cc(C3=NNC(=NC4CC4)SC3)c2C)cc1C	L major viab 87, WT yeast gro inh 78
CC(C)(C)c1ccc(OCC(=O)NNC(=O)Cc2cccs2)cc1	none
CC(=C1C(=O)c2ccccc2C1=O)N1CCc2ccccc2C1	L major viab 92
CCCN(CCC)S(=O)(=O)c1ccc(C(=O)Nc2cc3oc4ccccc4c3cc2OC)cc1	none
CCOC(=O)c1ccc(N2C(=O)c3n[nH]c(-c4ccco4)c3C2c2ccc([N+](=O)[O-])cc2)cc1 (configuration not stated)	L major viab 98
COc1ccc(C(C)=O)cc1COC(=O)C(CO)NS(=O)(=O)c1ccc(Br)cc1 (configuration not stated)	none
CCCCCN(C(=O)NC(=O)Nc1ccccc1C)S(=O)(=O)c1ccccc1	none
Nc1nonc1C(=O)NCCNCc1ccccc1OCc1ccc(F)cc1	none
Nc1ncnc(Sc2ccc(Cl)cc2)c1[N+](=O)[O-]	L major viab 67
COCCN(CC(=O)NC1CCCCC1)C(=O)CSc1nc2ccccc2o1	none
CCN1CCN(C(=O)c2ccc(CSc3ccc(C)cc3)cc2)CC1	L major viab 100
Cc1cc(Cl)ccc1OCC(=O)N/N=C1\CC2C=CCC12 (configuration not stated)	none
COc1ccc(N(CC(=O)Nc2nc3ccc(C)cc3s2)S(=O)(=O)c2c(C)nn(C)c2C)cc1	L major viab 66
Cn1cc(Br)c(C(=O)NNC(=O)c2ccc(Cl)cc2)n1	L major viab 52
